UPR CHOP act: activators of apoptotic CHOP UPR arm, primary screen, cell-based, CHO-CHOP luciferase reporter, luminescence, uHTS; UPR activation; percent of tunicamycin response over DMSO baseline; actives 0.34% (n = 330,000); activation, % at 10 µM; AID 449763, 2010;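 active = at 10 µM dose, activation of 40% or more, normalized to positive control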
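System: CHO-CHOP luciferase reporter cell line | Buffer or medium: F12 medium containing 10% fetal bovine serum | Doses: One dose, 10 µM in 0.5% DMSO | Times: 6 h compound exposure at 37 °C after overnight seeding | Signal: Luciferase luminescence | Read-out: % activation vs tunicamycin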
XBP1 UPR activ: activators of adaptive XBP1 UPR arm, primary screen, cell-based, CHO-XBP1 luciferase reporter, luminescence, uHTS | IRE1-XBP1 UPR activation; percent of tunicamycin response, DMSO as zero | activation, % at 20 µM | actives 0.33% (n = 330,000);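 active = versus positive control, 20 µM dose yields 30% or more activation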
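Material: CHO cell line with stable XBP1 luciferase reporter; buffer or medium: F12 medium containing 10% fetal bovine serum; compound: single point, 20 µM final compound, 1% DMSO; incubation: 6 h treatment, 37 °C; measured by: glow luminescence from Steady-Glo reagent; evaluation: activation, % of tunicamycin; control set: tunicamycin high, DMSO low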
CHOP inhibitor: inhibitors of CHOP promoter induction, primary screen, cell-based, unfolded protein response, luciferase reporter | CHO-K1 CHOP-promoter luciferase, tunicamycin-induced, 15-18 h | inhibition, % at 10 µM | actives 3.8% (n = 220,000) | AID 2732, 2010;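 active = compounds that reduced the stress-induced luciferase reporter signal by more than about 70% of percent inhibition, limit read from the data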
hiPSC survival: enhancers of single-cell hiPSC survival, primary screen, ATPlite luminescence; 100% = ROCK inhibitor wells, 0% = DMSO; survival enhancement, % at 20 µM; actives 0.044% (n = 360,000); AID 602274, 2012; in the data active = survival enhancement above about 18%;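 note: cells exposed to compounds for 16 hours before the ATP read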
H9c2 protect: cardioprotection against H2O2-induced cell death, primary screen, uHTS, H9c2 cells, ATPLite luminescence. H9c2 cardiomyocytes, H2O2 injury protection, 2 h. protection from H2O2 cell death, % at 20 µM. actives 0.63% (n = 360,000). AID 588492, 2011;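 active = compounds giving at least 50% protection of heart cells from peroxide-induced death in the single-dose screen, raw or plate-pattern-corrected value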
Numbers stand for hits; . = inactive; / = not tested or not shown. The full list was thinned out, with hits kept by preference.

SMILES	UPR CHOP act	XBP1 UPR activ	CHOP inhibitor	hiPSC survival	H9c2 protect
CCCCCCCCCCC(C(=O)O)C1(C(=O)O)CCC(=O)O1 (stereo not given)	/	/	/	.	.
CC(=NO)C1CCC2C3CCC4CC(=NO)CCC4(C)C3C(C)(O)CC12C (stereo not given)	/	/	/	.	60
CCCSc1ccc2nc(-c3ccccc3)cn2c1	.	.	85.9	.	.
CSc1ncccc1C(=O)N1CCCC(Nc2ccc(C)c(C)c2)C1 (stereo not given)	.	.	/	.	.
CCC(=O)N1CCN(c2ccc(NC(=O)c3cc4ccccc4o3)cc2Cl)CC1	.	.	/	.	53
CC(=O)Oc1ccccc1Cn1c(C)c(C(=O)NCc2ccc(Cl)c(Cl)c2)sc1=O	/	/	/	.	.
O=c1[nH]c(N2CCN(c3ccccc3)CC2)nc2c1CCC2	.	.	.	.	50.7
COCCNC(=O)C1(C)CCCN(C(=O)c2ccc(-c3ccccc3)cc2)C1 (stereo not given)	/	/	/	.	.
Cc1onc(-c2c(Cl)cccc2Cl)c1C(=O)N/N=C(\N)COc1ccc(Cl)cc1	.	.	.	.	70.2
Cc1cc(C(=O)N/N=C/c2cc(Br)cc(Br)c2OC(=O)c2ccccc2)n[nH]1	.	.	81.4	/	/
Cn1c(CSCc2ccc(Cl)cc2)nnc1SCC(=O)Nc1nc2ccccc2s1	.	.	92	.	.
C=CCn1c(SCC(=O)NCCO)nc2sc(C)c(C)c2c1=O	.	.	.	.	.
CCOC(=O)c1ccc(NC(=O)CCc2nc(-c3ccccc3)no2)cc1	.	.	78.6	.	.
COc1ccc(N=C/C=C2/C=C(c3ccccc3)OC(C)(C)O2)cc1	.	.	94	.	.
C=Cn1cc(CNC[C@H]2O[C@@H](n3ccc(N)nc3=O)[C@H](O)[C@@H]2O)c(C)n1	/	/	/	.	.
Cc1ccc(S(=O)(=O)N2CCCN(C(=O)c3ccc(-n4nccc4C)cc3)CC2)cc1	.	.	/	.	.
CCn1c(N)nc2c1c(=O)n(C)c(=O)n2C	.	.	.	.	.
COCCN(Cc1ccc(C)cc1)C(=O)[C@H]1O[C@@H](n2ccc(N)nc2=O)[C@H](O)[C@@H]1O	/	/	/	.	.
COc1ccc(-c2ccc3oc(-c4ccsc4)cc(=O)c3c2)cc1F	.	.	/	.	.
CCSc1n[nH]c2nc3c(c(=O)n12)C1(CCCC1)Cc1ccccc1-3	.	.	87.9	.	.
COC(=O)CN1C(=O)COc2ccc(S(=O)(=O)N3CCCCC3)cc21	/	/	/	.	.
CC(=O)Nc1sc2c(c1CN1CCCC1)CCCC2	.	.	.	.	.
COc1ccc2nc(/N=C(\N)NC(=O)N3c4ccccc4Sc4ccccc43)nc(C)c2c1	.	.	77	.	.
Cc1ccc(N=Cc2cc(Cl)cc(Cl)c2O)nc1	.	.	.	.	65.4
O=C(Nc1ccccc1)Nc1snnc1C(=O)Nc1cccc(O)c1	.	.	78	.	.
SMILES	UPR CHOP act	XBP1 UPR activ	CHOP inhibitor	hiPSC survival	H9c2 protect
Clc1ccc2[nH]c3c(c2c1)CCc1cn[nH]c1-3	.	.	87	.	.
CCc1ccc2[nH]c(=O)c(CN(Cc3ccc4c(c3)OCO4)Cc3nnnn3C3CCCC3)cc2c1	.	.	82	.	.
CCC(=O)OCCNc1cc(SCCC(=O)OC)c2nonc2c1[N+](=O)[O-]	.	.	.	.	54
Cc1cc(SCC(=O)N/N=C/c2ccc(O)cc2O)c(C)cc1Br	.	.	87.7	.	.
O=C(/C=C/[C@H]1O[C@@H](n2cnc3c(NC(=O)c4ccccc4)ncnc32)[C@H](O)[C@@H]1O)NCc1ccc2c(c1)OCO2	/	/	/	.	.
CCOC(=O)c1oc2cc(C)cc(C)c2c1C	.	.	.	.	.
CCOc1ccccc1-c1cnc(NC)cn1	/	/	/	.	.
O=C(CCc1ccccc1)NNC(=S)NC(=O)c1ccccc1	.	.	.	.	.
CCCc1nc(-c2cc3ccc(C)cc3[nH]c2=O)no1	.	.	.	.	.
O=C(CN1C(=O)c2cccc3cccc(c23)C1=O)N1CCN(c2ccccn2)CC1	.	.	.	.	.
CCN(CC)S(=O)(=O)c1ccc(C)c(NC(=S)N2CCN(C/C=C/c3ccccc3)CC2)c1	.	.	81	.	.
CCOCCCNC(=O)c1c(N)n(-c2ccc3c(c2)OCO3)c2nc3ccccc3nc12	.	.	73	.	.
CCOC(=O)N1CCN(C(=O)c2ccc(CS(=O)c3cccc(C)c3)o2)CC1 (stereo not given)	/	/	/	.	.
CCOC(=O)C1(C)CCCN(C(=O)c2cccc3ccccc23)C1 (stereo not given)	/	/	/	.	.
CC(C)(C)N=Cc1c(O)ccc2oc3c(c12)CCCC3	.	.	/	.	73
Cc1ccccc1Nc1nc(N)nc(-c2oc3ccccc3c2C)n1	.	.	.	.	.
COc1ccc(Nc2cc(=O)n(C3CCCCC3)c(=O)[nH]2)c(OC)c1	.	.	.	.	.
O=C(C1CCCCC1)N1C[C@@H](O)[C@H](n2cc(-c3ccc(F)cc3)nn2)C[C@@H]1c1ccc(Cl)cc1	/	/	/	.	.
CCOc1ccc2nc(NCCNC(=O)Nc3ccccc3)c(C#N)cc2c1	/	/	82.7	.	.
CC(C)(O)C(=O)NN(Cc1ccccc1)c1ccccc1	.	.	.	.	.
c1ccc2c(c1)ncn2CCCCOc1ccc2c(c1)CCC2	.	.	70	.	.
C=CCNc1ncnc2c1ncn2[C@H]1CN(Cc2ccc(-c3ccccc3)cc2)C[C@@H](CO)O1	/	/	/	.	.
CN(C)c1nc(C=C(C#N)C#N)c(Cl)n1-c1ccc(F)cc1	/	/	96	.	.
CCOC(=O)C1C(C(=O)OCC)C(C)(C)C1N(C)C (stereo not given)	/	/	/	.	.
O=C(CSc1ccc2nnc(-c3ccc(F)cc3)n2n1)N1CCCc2ccccc21	.	.	.	.	80
SMILES	UPR CHOP act	XBP1 UPR activ	CHOP inhibitor	hiPSC survival	H9c2 protect
O=C(NC1=C(NC2CCS(=O)(=O)C2)C(=O)c2ccccc2C1=O)c1ccccc1 (stereo not given)	.	.	102	.	.
CCC(=O)N1CCN(c2ccccc2NC(=O)c2ccc(-c3cccc([N+](=O)[O-])c3)o2)CC1	.	.	.	.	107.1
Cc1ccc(-c2csc3nc4cc(C(N)=O)ccc4c(=O)n23)cc1	.	.	.	.	.
C=CCN1C(=O)/C(=C2/Sc3ccc(OC)cc3N2C)SC1=Nc1ccccc1	.	.	74.1	.	.
CC(C)(C)OC(=O)N1CCC[C@@H]1C(=O)NCc1ccccc1Cl	/	/	/	.	/
CCOc1ccc(OCc2cccc(C(=O)N3CCOCC3)c2)cc1	.	.	86	.	.
CCOc1ccc(C(=O)Nc2ccccc2-c2ccccc2)cc1Cl	.	.	81	.	.
